Measurements reported in article PMC4467237 (Clinical Pharmacology in Drug Development, 2014).
“Also recorded” adds a separate entry of the source. Where two headings read alike, the source gives them in different places. Marks after values point to notes of the source that are not given here.

Columns and labels:
[1] = cited from earlier work
CYP3A4 = conditions: lenvatinib 0.1–10 µg/mL, human liver microsomes and human recombinant CYPs; ref Eisai data on file; cited from earlier work
[2] = type: in vivo, human; conditions: for AUC(0-t) / AUC(0-inf) / Tmax / half-life: human, plasma, oral
[3] = healthy volunteers, cited from earlier work
[4] = single agent, Phase I and II studies; cited from earlier work
Safety assessments = type: in vivo, human
Outline: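 Healthy adults in a randomized two-sequence crossover with a 14-day washout. Each period gave an oral 400 mg interacting drug or placebo once daily for 18 days, plus a single oral 5 mg test compound on day 5 after a 10-h fast. AEs checked daily, graded mild/moderate/severe and for causality, coded in MedDRA v14.0. Vital signs taken before PK draws. Labs, 12-lead ECG and physical exam at baseline, predose and discharge. Summarized descriptively in dosed subjects with ≥1 postdose assessment.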

[5] = human; cited from earlier work
[6] = 5 mg lenvatinib + ketoconazole 400 mg/day [B], n = 16
[7] = 5 mg lenvatinib + placebo [A], n = 16
[8] = 5 mg, arithmetic mean (SD), 5 mg lenvatinib + placebo [A], n = 16
[9] = 5 mg, geometric mean (%CV), 5 mg lenvatinib + placebo [A], n = 16
[10] = arithmetic mean (SD), 5 mg lenvatinib + ketoconazole 400 mg/day [B], n = 16
[11] = geometric mean (%CV), 5 mg lenvatinib + ketoconazole 400 mg/day [B], n = 16

Cc1ccc(NC(=O)c2ccc(CN3CCN(C)CC3)cc2)cc1Nc1nccc(-c2cccnc2)n1 [imatinib]
Increase in AUC with ketoconazole coadministration ([1]; imatinib): 40%

COc1cc2nccc(Oc3ccc(NC(=O)NC4CC4)c(Cl)c3)c2cc1C(N)=O [Lenvatinib]
Share of CYP3A4 in the CYP-mediated metabolism of lenvatinib (CYP3A4): > 80%
CL/F, arithmetic mean (SD) [2, 6]: 7.70 (1.49) L/h
tlag, arithmetic mean (SD) [2, 6]: 0.06 (0.17) ^e h
CL/F, arithmetic mean (SD) [2, 7]: 8.78 (1.40) L/h
tlag, arithmetic mean (SD) [2, 7]: 0.16 (0.24) ^b h
Increase in Cmax with ketoconazole versus placebo ([2]; 5 mg lenvatinib, ketoconazole 400 mg/day): 19%
Percent extrapolation of AUC0–∞ ([2]; across all subjects): < 4%
Median time at which Cmax was achieved ([2]; both treatment conditions (placebo or ketoconazole)): 3 h
AUC(0-t) [2, 8]: 571 ng·h/mL
AUC(0-t) [2, 9]: 564 ng·h/mL
AUC(0-inf) [2, 8]: 584 ng·h/mL
AUC(0-inf) [2, 9]: 577 ng·h/mL
Tmax ([2]; 5 mg, tmax median (range), 5 mg lenvatinib + placebo [A]): 3 h
Tmax ([2]; 5 mg, tmax, arithmetic mean (SD), 5 mg lenvatinib + placebo [A], n = 16): 3.13 h
half-life ([2]; 5 mg, t½ median (range), 5 mg lenvatinib + placebo [A]): 29 h
AUC(0-t) [2, 10]: 661 ng·h/mL
AUC(0-t) [2, 11]: 647 ng·h/mL
AUC(0-inf) [2, 10]: 676 ng·h/mL
AUC(0-inf) [2, 11]: 662 ng·h/mL
Tmax ([2]; tmax median (range), 5 mg lenvatinib + ketoconazole [B]): 3 h
Tmax ([2]; tmax, arithmetic mean (SD), 5 mg lenvatinib + ketoconazole 400 mg/day [B], n = 16): 2.56 h
half-life ([2]; t½ median (range), 5 mg lenvatinib + ketoconazole [B]): 29.2 h
half-life ([2]; t½, arithmetic mean (SD), 5 mg lenvatinib + ketoconazole 400 mg/day [B], n = 16): 28.3 h
Decrease in apparent mean clearance in the ketoconazole treatment group ([2]; versus placebo): ~12%
Difference in tmax, t½ or tlag between the two treatments ([2]; visual assessment, ketoconazole versus placebo): No changes; also recorded: no difference
Median tmax ([3]; range 1–4 hours): 2 h
Mean t½ ([3]; range 11–57 hours): 27.6 h
AUC0–∞ [3]: 1409 ng·h/mL
Mean Cmax [3]: 144.5 ng/mL
Maximum tolerated dose [4]: 25 mg/day
Subjects reporting treatment-emergent AEs (Safety assessments; following ketoconazole with lenvatinib, 18 subjects): 44%
Subjects reporting treatment-emergent AEs (Safety assessments; following placebo with lenvatinib, 17 subjects): 59%
ECG results (Safety assessments; overall, both treatments): either normal or considered not clinically significant
Serious TEAEs (Safety assessments; overall, both treatments): No serious TEAEs were reported
Subjects with treatment-related TEAEs (Safety assessments; overall, both treatments): 22%
Subjects reporting treatment-emergent AEs (Safety assessments; overall, both treatments, N = 18): 72%
Hypertension (Safety assessments; single-dose lenvatinib 5 mg alone or with ketoconazole, healthy subjects): not observed
Renal clearance as contributor to oral clearance [5]: 1–2%
Terminal exponential half-life (t½,z) [5]: ~28 h

Cc1cn(-c2cc(NC(=O)c3ccc(C)c(Nc4nccc(-c5cccnc5)n4)c3)cc(C(F)(F)F)c2)cn1 [nilotinib]
Increase in AUC with ketoconazole coadministration ([1]; nilotinib): more than 200%
Increase in Cmax with ketoconazole coadministration ([1]; nilotinib): 84%
